Consider 48 sequences from the EternaBench riboswitch data.

The data set relates to MS2 coat protein. Description: apparent Kd, MS2 coat protein; higher = weaker binding; RNA-MaP array; FMN 200 µM where present. The procedure, abridged: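 Binding was read on Illumina sequencing-chip clusters where stalled E. coli RNA polymerase had transcribed each design. A titration of SNAP-549-labelled MS2 coat protein began at 0.7 or 1.5 nM and doubled to 3 µM, once without ligand and once with constant ligand, in 100 mM Tris-HCl pH 7.5, 80 mM KCl, 4 mM MgCl2, BSA, DTT, yeast tRNA and Tween-20. The apparent Kd is the median of filtered per-cluster binding-curve fits, based on green signal normalised to red-channel RNA signal and control-cluster median Fmax.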

Setting [1] is: designed as: OFF switch for flavin mononucleotide, no ligand.
Setting [2] is: ligand present: flavin mononucleotide, designed as: OFF switch for flavin mononucleotide.
[3] abbreviates: designed as: ON switch for flavin mononucleotide, no ligand.
The mark [4] stands for this setting: ligand present: flavin mononucleotide, designed as: ON switch for flavin mononucleotide.

In the case of “CCUUCGUGAGGAUAUCAUAGACAGCUCUCAGAAAUGGUCAAUGAGAAGGCACAUGAGGAUCACCCAUGUGGGUC”, the “apparent Kd” value was 56.3 nM under setting [1] and 198 nM under setting [2].

For “AAGUCGAGUAAUAAAUAAGAUCUACAUGAGGAUCACCCAUGUAAGGAUAUGCAGUGGAAUACACUGCAGAAGGUACAUCUCGAC”, the “apparent Kd” value under setting [1] is 14 nM and the “apparent Kd” value under setting [2] worked out at 35 nM.

Regarding “AGGAGGUCAGGAUAUGCAUGGCGGGACUUGCGUCGUGGCGUGCAGAAGGGACAUGAGGAUCACCCAUGUGGAGU”, the “apparent Kd” value by setting is: under setting [1], 113 nM; under setting [2], 139 nM.

With “GCAUACAUUCGAGGAUAUCGGUGAACAAAUUAACGAGAAGGCGAUAUAAUGUUUAAUCUUAUAAACAUGAGGAUCACCCAUGUA”, the “apparent Kd” value under setting [3] turned out to be 76.9 nM and the “apparent Kd” value under setting [4] was 31.2 nM.

On to “GGGCCCGGUGUGAGGAUAUGGGCCCGGAAACGGGCCCAGAAGGCACAUGAGGAUCACCCAUGUAAGCCGGGCCC”, for which the “apparent Kd” value turned out to be 15.4 nM under setting [1] and 15.7 nM under setting [2].

As for “CGGUCCCAUGUGAGGAUAUCGGAGCGAAAAUACUGCGAGAAGGUACAUGAGGAUCACCCAUGUCUCCUAUUGCC”, the “apparent Kd” value by setting is: under setting [1], 16.5 nM; under setting [2], 32.5 nM.

In the case of “UUAACACAUGAGGAUCACCCAUGUUAGGAUAUUGUGGUGGGAACAACUGGGAAACGCACGAGAAGGGACACACA”, the “apparent Kd” value reads like this: under setting [1], 35.7 nM; under setting [2], 26.2 nM.

Take “GCAUGAAAUGUGAGGAUAUACCUCUGGAUACAUAGGUAGAAGGCACAUGAGGAUCACCCAUGUCCUAAACAUGC”: the “apparent Kd” value under setting [1] was determined as 34.7 nM and the “apparent Kd” value under setting [2] worked out at 42.2 nM.

Turning to “UCCACUGCUGAGAAGGGAUACGUCUGGUUCGCAUCAGGAUAUCGAUACAGUGCAGCAUGAGGACAUGAGGAUCACCCAUGUGUC”, the “apparent Kd” value under setting [3] was found to be 21.6 nM and the “apparent Kd” value under setting [4] was determined as 19.3 nM.

As for “GUGUACAGAGGAUAUACAUGGGCAUGAAAACAUGCAUCUUCACAUGAGGAUCACCCAUGUAGAAGGCUGUACAC”, the “apparent Kd” value under setting [1] was determined as 24.6 nM and the “apparent Kd” value under setting [2] was 16.9 nM.

For “GCGUUUUAUGCAGGAUAUUGUAAUUUAUUACUACAAGAAGGGCAAUACAUGAGGAUCACCCAUGUCAGCAUGGUUUUUAAGUUC”, the “apparent Kd” value by setting is: under setting [1], 20.4 nM; under setting [2], 25.9 nM.

For the sequence “GUAGCUAUCGGAGGAUAUGGGUUGCGGAAACGCACAUGAGGAUCACCCAUGUAAAUAAAUAAUUCCUAGAAGGCCGAUAGCUAC”, the “apparent Kd” value reads like this: under setting [3], 21 nM; under setting [4], 15 nM.

In the case of “GGCAUAAUGUAGGAUAUCGUAUUGGAAACAAUACGAGAAGGGCAAACAUGAGGAUCACCCAUGUUCCUUAAGCC”, the “apparent Kd” value under setting [1] came out at 18.5 nM and the “apparent Kd” value under setting [2] was 19 nM.

With “AAAACGAUGUGAGGAUAUCACCGCUGUGACGGCUGAGAAGGCACAUGAGGAUCACCCAUGUGCAGGCGUGUGUGGGUAAUCCUA”, the “apparent Kd” value under setting [1] is 109 nM and the “apparent Kd” value under setting [2] amounted to 94.8 nM.

“CUUUCGUGAGGAUAUGUGGCUUCGAUCGUGAGAUCGAAGCUACAGAAGGCACAUGAGGAUCACCCAUGUUCCUC”: the “apparent Kd” value was found to be 38.5 nM under setting [1] and 544 nM under setting [2].

“UCCGUACUAGGAUAUACAGCAAAAUCAAACAAAUUCCUCAAACAUGAGGAUCACCCAUGUAGAAGGAGUACCAA”: the “apparent Kd” value runs as follows: under setting [1], 17.4 nM; under setting [2], 14.7 nM.

In the case of “AAAAGACAUGAGGAUCACCCAUGUCAAAACAUAGGAGGAUAUGUCUUGAAAAAAGACUUGACAGAAGGCCUUUGUC”, the “apparent Kd” value was found to be 17.9 nM under setting [3] and 15.8 nM under setting [4].

As for “GCGUAUUAGGUGUAGCUAGACAUUCAAGAAGGGUGAAGAACAUGAGGAUCACCCAUGUAGUUGUUACAGGAUAUUGAUUUACGC”, the “apparent Kd” value is, setting by setting: under setting [3], 785 nM; under setting [4], 260 nM.

Turning to “GCUCUGGCAUGAGGAUAUGGUCAGCUUUGCUGACCAGAAGGCAUGUCAAUAGACAUGAGGAUCACCCAUGUAGUUAACAGAGCA”, the “apparent Kd” value by setting is: under setting [3], 538 nM; under setting [4], 37.3 nM.

With “UGUCGGAGCAGAGGAUAUUACAUGAGGAUCACCCAUGUAUGAACCAAUAGCUGGAAACAGCAAUGUAAGAAGGCUGCUCCGCCA”, the “apparent Kd” value came to 11.8 nM under setting [1] and 187 nM under setting [2].

In the case of “GGAUUGAAUGAGGAUAUCGUAUUAGGUGUAAUGCGAGAAGGCAUGACAUGAGGAUCACCCAUGUAGUGUGGGUU”, the “apparent Kd” value is, setting by setting: under setting [1], 509 nM; under setting [2], 772 nM.

“ACAAGAUCAGGAUAUACAUGAGGAUCACCCAUGUAUUUCAAAAAAAAACUUUCUUUAUGUAGAAGGGAUCUUGU”: the “apparent Kd” value reads like this: under setting [1], 14.7 nM; under setting [2], 13.5 nM.

“GUUCGGGCAGGAUAUACAUGAGGAUCACCCAUGUGUGUCCAUACGCGUGAGUCCUCGUGUAGAAGGGUUUGGGC”: the “apparent Kd” value runs as follows: under setting [1], 23.2 nM; under setting [2], 17.4 nM.

For “CUUUUGUGAGGAUAUCAGUAGUAGAACAAUAGUACUACUACUGAGAAGGCACAUGAGGAUCACCCAUGUUCCUC”, the “apparent Kd” value by setting is: under setting [1], 62.5 nM; under setting [2], 455 nM.

For “UGGUGAAGUGUAGGAUAUGGAGGUGGGUUUUGGCCAGAAGGACAUGAGGAUCACCCAUGUGGUAGAGGGUUGGUGGUGGCUCGU”, the “apparent Kd” value under setting [1] stood at 23.9 nM and the “apparent Kd” value under setting [2] came out at 21.4 nM.

Consider “CAGUACUGAGGAUAUACAUGAGGAUCACCCAUGUCUUAAAAGUAGGAUACUACUAUUAGUAGAAGGCAGUACUG”, for which the “apparent Kd” value is 13.2 nM under setting [1] and 34.9 nM under setting [2].

“ACAUGAGGAUCACCCAUGUAAUGAUGGGUACUAUAUUAUUCGUAGGAUAUCGUUGUUAGUUUGUGCGAGAAGGACGAUUGCUUU”: the “apparent Kd” value runs as follows: under setting [1], 871 nM; under setting [2], 1060 nM.

Consider “CGCUAUGACAUAGGAUAUUGAUACAUGAGGAUCACCCAUGUCAACCAUGAAGCUCGAUUUGUUGACAAGAAGGAUGUGGUAGCG”, for which the “apparent Kd” value was found to be 165 nM under setting [3] and 44.7 nM under setting [4].

Take “GUCAGCUCGUGAGGAUAUAAAACACUGCUUCGGCAGUGUAUUAAGAUCACAUGAGGAUCACCCAUGUAGAAGGCACGAGCUGAU”: the “apparent Kd” value was determined as 5.05 nM under setting [1] and 6.38 nM under setting [2].

For “GCGUUAUUGUAGAAGGUACAUGAAUAUAUUUAAUACCUCAAGUAACAUGAGGAUCACCCAUGUAGUAAGGAUAUACAUAUACGC”, the “apparent Kd” value was found to be 69.4 nM under setting [3] and 52.4 nM under setting [4].

In the case of “GGACAUGUCGUCUACAUGAGGAUCACCCAUGUCGAUAGACAUGAGGAUAUCGAUAAGAAUUGUAUCGAGAAGGCAUGCAGGUCC”, the “apparent Kd” value by setting is: under setting [3], 19.8 nM; under setting [4], 21.6 nM.

In the case of “CUAUGUUAGCAGGAUAUGCCAUUAUUCCUUUUCGCAGAAGGGCUUACAUGAGGAUCACCCAUGUUACAUUUCUU”, the “apparent Kd” value under setting [1] was 12.4 nM and the “apparent Kd” value under setting [2] was 17.6 nM.

For the sequence “UGAUCGAGAGAUCUUAGAUUCUGGUAGGAUAUACAUUAUAGAAGUUAUACAUGAGGAUCACCCAUGUAGAAGGACUAGAGUCUA”, the “apparent Kd” value runs as follows: under setting [1], 5.73 nM; under setting [2], 7.54 nM.

Regarding “AAUAAACUCACAGGAUAUAGCAUAGGUCGCGUGUACUUACAGGCGACUAUGCUAGAAGGGUGACCACAUGAGGAUCACCCAUGU”, the “apparent Kd” value worked out at 887 nM under setting [3] and 188 nM under setting [4].

Regarding “GUGGUUGUCGUAGGAUAUGUAGGAUAUUCCUACAUGAGGAUCACCCAUGUUAGCAUGGAAGAAGGACAGAAGGACGAUGACCAG”, the “apparent Kd” value came to 904 nM under setting [3] and 15.1 nM under setting [4].

Turning to “GUUCUUCCUGUGAGGAUAUCCAUGUGUCGGUUUAUGGAGAAGGUACAUGAGGAUCACCCAUGUCACCCGCGUUA”, the “apparent Kd” value is, setting by setting: under setting [1], 14 nM; under setting [2], 18.8 nM.

For “UUCAUGUGAGGAUAUGUGAUCUGCUUUCUGUGUAGAUGAUCACAGAAGGCACAUGAGGAUCACCCAUGUAGAUC”, the “apparent Kd” value turned out to be 103 nM under setting [1] and 79.4 nM under setting [2].

For the sequence “UUUAAUUAGUAGAAGGACGGAGAGUAAGAAGUCGUAGGAUAUACAUAAGACAUGAGGAUCACCCAUGUGUGUAUGUUGGGUAGG”, the “apparent Kd” value worked out at 6.57 nM under setting [1] and 7.72 nM under setting [2].

Turning to “GACGGUGAUGUAGGAUAUACGCUGGAAUACAGCGUAGAAGGACAUGAGGAUCACCCAUGUAAAGUGUCUCCGAAUAACACCGUC”, the “apparent Kd” value reads like this: under setting [1], 35.3 nM; under setting [2], 68.6 nM.

Regarding “AAGUCAGCAGGAUAUGCGAUGUUGGGCUAGGUAGCUUGACCACAUGAGGAUCACCCAUGUAGAAGGGCUGGCUA”, the “apparent Kd” value runs as follows: under setting [1], 17.4 nM; under setting [2], 14 nM.

Turning to “CCUGAGUCAGGAUAUUGUACCAGUCUAAAACCAGACUGACCCAAGAAGGGACAUGAGGAUCACCCAUGUGAAAA”, the “apparent Kd” value is 30.2 nM under setting [1] and 25.5 nM under setting [2].

Take “AAUGUUUUCAUAGGAUAUUGACUUUUAUUUAUUCAAGAAGGAUGAUAACAUGAGGAUCACCCAUGUUAAAAUGGAUUAACUAGU”: the “apparent Kd” value turned out to be 16.1 nM under setting [1] and 26.6 nM under setting [2].

“UUCAGGGAUCAAGGAUAUCUAUACUCAUGCGGACAUGAGGAUCACCCAUGUUGAUUACCCAUGAGGGAGAAGGUGAACAUGAGG”: the “apparent Kd” value was 31.3 nM under setting [3] and 18.7 nM under setting [4].

In the case of “UUUAUUUCGGCAGGAUAUACAUGUAUAUAUAUUCCCUCAUAUCUUAUUACAUGAGGAUCACCCAUGUAGAAGGGCCUUCUUCUC”, the “apparent Kd” value reads like this: under setting [1], 206 nM; under setting [2], 160 nM.

Turning to “UUUUUGUCAGGAUAUACGUAGUAGAACAAUAGUACUACUACGUAGAAGGGACAUGAGGAUCACCCAUGUUCCUC”, the “apparent Kd” value was 14.8 nM under setting [1] and 30.9 nM under setting [2].

Turning to “AGUAGAUCAGGAUAUACAUAAAUGAUAAUUAUGUACCUAAUACAUGAGGAUCACCCAUGUAGAAGGGAUCUACA”, the “apparent Kd” value under setting [1] stood at 14.9 nM and the “apparent Kd” value under setting [2] turned out to be 17.9 nM.

As for “CCAGCGAGUGUGAGGAUAUGCUGGUCCUUGGAUCAGCAGAAGGCACAUGAGGAUCACCCAUGUGAAAACGUUGG”, the “apparent Kd” value by setting is: under setting [1], 28.8 nM; under setting [2], 179 nM.

Regarding “CUCAGCUCGUCAGGAUAUACGUCACUGCUUCGGCAGUGUGGUAAGAUCACAUGAGGAUCACCCAUGUAGAAGGGACGAGCUGAC”, the “apparent Kd” value under setting [1] came to 12.7 nM and the “apparent Kd” value under setting [2] was determined as 316 nM.

The apparent Kd is the concentration giving half-maximal binding under the conditions of the assay.
